Reference: ChEMBL document CHEMBL1145952, “Hybrid-designed inhibitors of p38 MAP kinase utilizing N-arylpyridazinones” (J Med Chem, 2003)

Tests used:
[1] = target: T1, MAP kinase p38 (Homo sapiens, UniProt O15264+Q15759+Q16539+P53778); assay: Inhibition of LPS-induced p38-related Tumor necrosis factor alpha release by THP-1 cells at 4000 nM; type: functional, cell-based
[2] = target: Mitogen-activated protein kinase 11 (Mus musculus, UniProt Q9WUI1); assay: Displacement of [gamma-33P]-ATP binding from active recombinant murine FLAG-Mitogen-activated protein kinase p38 beta fusion protein (GST-ATF2)
Sequence of Mitogen-activated protein kinase 11 (Q9WUI1 whole entry, the tested form may be a part): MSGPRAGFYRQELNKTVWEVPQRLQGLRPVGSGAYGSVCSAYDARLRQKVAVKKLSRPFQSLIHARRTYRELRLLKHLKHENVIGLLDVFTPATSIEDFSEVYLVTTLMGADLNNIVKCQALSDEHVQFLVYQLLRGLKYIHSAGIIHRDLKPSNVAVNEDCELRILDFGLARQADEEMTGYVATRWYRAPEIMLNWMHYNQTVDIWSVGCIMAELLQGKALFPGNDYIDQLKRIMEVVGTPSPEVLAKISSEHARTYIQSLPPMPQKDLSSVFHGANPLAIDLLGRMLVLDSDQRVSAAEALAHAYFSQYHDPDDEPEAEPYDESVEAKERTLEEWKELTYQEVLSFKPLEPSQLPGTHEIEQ
Outline: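 Filter-plate binding assay of compound competing with [γ-33P]ATP on active recombinant murine FLAG-tagged p38 fusion protein, with GST-ATF2. IC50 values are the average of two or more separate assays. Repeat determinations differed by ±20% on average.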

[3] = target: Mitogen-activated protein kinase 9 (Homo sapiens) (UniProt P45984); assay: Inhibition of recombinant human flag-tagged JNK2-beta-2 at 5000 nM; type: functional
Sequence of Mitogen-activated protein kinase 9 (Homo sapiens) (P45984 whole entry, looked up, the tested form may be a part): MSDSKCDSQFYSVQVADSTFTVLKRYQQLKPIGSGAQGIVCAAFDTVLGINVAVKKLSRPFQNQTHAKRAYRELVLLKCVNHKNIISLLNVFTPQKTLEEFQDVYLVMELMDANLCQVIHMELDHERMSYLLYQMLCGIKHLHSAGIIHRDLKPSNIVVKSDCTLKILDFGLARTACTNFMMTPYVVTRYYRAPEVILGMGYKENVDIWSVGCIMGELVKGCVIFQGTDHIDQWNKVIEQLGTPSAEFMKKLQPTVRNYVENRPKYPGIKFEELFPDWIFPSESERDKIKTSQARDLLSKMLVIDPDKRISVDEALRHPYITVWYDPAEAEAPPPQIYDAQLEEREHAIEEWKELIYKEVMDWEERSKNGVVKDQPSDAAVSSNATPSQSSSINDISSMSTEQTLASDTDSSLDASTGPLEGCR
Outline: (§1)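 Kinase assay with recombinant human FLAG-tagged JNK2β fusion protein phosphorylating GST-ATF2. Phosphorylated GST-ATF2 detected by HTRF.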

[4] = target: Mitogen-activated protein kinase 14 (Mus musculus, UniProt P47811); assay: Tested in vitro for filter plate binding versus gamma-[33P]ATP in active recombinant murine FLAG-P38 alpha fusion protein (GST-Activating transcription factor-2).
Sequence of Mitogen-activated protein kinase 14 (P47811 whole entry, the tested form may be a part): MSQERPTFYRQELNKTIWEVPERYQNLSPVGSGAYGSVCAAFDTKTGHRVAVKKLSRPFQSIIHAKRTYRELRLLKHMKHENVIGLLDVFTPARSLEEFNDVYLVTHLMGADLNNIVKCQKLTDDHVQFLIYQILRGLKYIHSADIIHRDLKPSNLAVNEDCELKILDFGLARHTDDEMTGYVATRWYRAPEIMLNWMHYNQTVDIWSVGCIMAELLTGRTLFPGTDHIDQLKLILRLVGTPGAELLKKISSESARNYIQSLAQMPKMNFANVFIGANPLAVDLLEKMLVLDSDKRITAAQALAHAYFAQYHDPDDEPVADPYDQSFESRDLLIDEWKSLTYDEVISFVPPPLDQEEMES

[5] = target: Mitogen-activated protein kinase 11 (Mus musculus) (UniProt Q9WUI1); assay: Displacement of [gamma-33P]-ATP from recombinant murine Mitogen-activated protein kinase p38 beta at 5000 nM
Sequence of Mitogen-activated protein kinase 11 (Mus musculus) (Q9WUI1 whole entry): as the sequence (Q9WUI1 whole entry, the tested form may be a part) above

[6] = tested on: Mus musculus; assay: Tested ex vivo for MAPKAP plasma concentration at 1 hr after dosing; type: functional, organism-based
Outline: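 BALB/c mice (n = 5) given 3 mg/kg ip in DMSO/EtOH/PEG400/saline (10:10:60:20); blood drawn 1 h post-dose. Plasma level determined by bioassay: serial plasma dilutions run in the p38 inhibition assay, and the compound's free p38 IC50 multiplied by 1/(plasma dilution giving 50% inhibition, EC50).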

[7] = tested on: Mus musculus; assay: (§2) Ex vivo inhibition of Mitogen activated protein kinase activated protein 1 hr after 3 mg/kg dose; type: functional, organism-based; parameters: dose 3 mg/kg
Outline: (§3)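 BALB/c mice (n = 5 per compound) dosed ip at 3 mg/kg in DMSO/EtOH/PEG400/saline (10:10:60:20). Blood collected 1 h after dosing and murine MAPKAP activity measured ex vivo as % inhibition. Significance versus vehicle assessed at p < 0.05.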

[8] = target: Mitogen-activated protein kinase 9 (Homo sapiens) (UniProt P45984); assay: Inhibition of recombinant human flag-tagged JNK2-beta-2 at 10000 nM; type: functional; outline: as §1
[9] = target: T1, MAP kinase p38; assay: Inhibition of Tumor necrosis factor alpha release from LPS-induced THP-1 cells by ELISA; type: functional, cell-based
Outline: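 Human THP-1 monocytic cells stimulated with LPS. Human TNFα in the cell supernatant measured by ELISA.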

[10] = target: T1, MAP kinase p38; assay: Inhibition of LPS-induced p38-related Tumor necrosis factor alpha release in human whole blood; type: functional, tissue-based
[11] = target: T1, MAP kinase p38; assay: Inhibition of LPS-induced p38-related Tumor necrosis factor alpha release in human whole blood at 4000 nM; type: functional, tissue-based
[12] = species: Mus musculus; assay: Tested ex vivo for MAPKAP inhibition, activity expressed as plasma concentration; type: functional, organism-based
Outline: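 Mice dosed ip at 3 mg/kg and plasma taken 1 h after dosing. Plasma compound level determined by bioassay: plasma was diluted in the p38 inhibition assay to find the dilution giving 50% inhibition (EC50). Concentration = free-compound p38 IC50 × 1/dilution factor.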

[13] = as §2; type: functional; details: Mus musculus; outline: as §3
[14] = target: Mitogen-activated protein kinase 11 (Mus musculus) (UniProt Q9WUI1); assay: Displacement of [gamma-33P]-ATP from recombinant murine Mitogen-activated protein kinase p38 beta at 100 nM
[15] = target: Mitogen-activated protein kinase 14 (Mus musculus) (UniProt P47811); assay: Inhibition of [gamma-33P]-ATP binding to recombinant murine p38 alpha at 100 nM
Sequence of Mitogen-activated protein kinase 14 (Mus musculus) (P47811 whole entry): as the sequence (P47811 whole entry, the tested form may be a part) above

[16] = target: Mitogen-activated protein kinase 9 (Homo sapiens) (UniProt P45984); assay: Inhibition of recombinant human flag-tagged JNK2-beta-2 at 1000 nM; type: functional; outline: as §1

O=c1ccc(-c2c(-c3cccc(Cl)c3Cl)nc3ccccn23)nn1-c1c(Cl)cccc1Cl
inhibition [1]: 65%
IC50 [2]: 890 nM
inhibition [3]: 14%
IC50 [4]: 270 nM

O=C1CCC(c2c(-c3cccc(Cl)c3Cl)nc3ccccn23)=NN1c1c(Cl)cccc1Cl
inhibition [5]: 57%
inhibition [1]: 59%
inhibition [3]: 26%
IC50 [4]: 2000 nM

O=c1ncn2nc(Sc3ccc(F)cc3F)ccc2c1-c1c(Cl)cccc1Cl
Concentration [6]: 1730 nM
inhibition [7]: 29%

O=C1CCC(c2c(-c3cccc(C(F)(F)F)c3)nc3ccccn23)=NN1c1ccccc1Cl
inhibition [1]: 72%
inhibition [8]: 0%
IC50 [2]: 355 nM
IC50 [4]: 171 nM

O=c1ccc(-c2c(-c3ccc(F)cc3Cl)nc3ccccn23)nn1-c1ccccc1Cl
IC50 [9]: 161 nM
inhibition [8]: 0%
IC50 [2]: 171 nM
IC50 [4]: 76 nM

O=C1CCC(c2c(-c3ccc(F)cc3F)nc3ccccn23)=NN1c1c(Cl)cccc1Cl
IC50 [9]: 10 nM
inhibition [8]: 22%
IC50 [2]: 63 nM
IC50 [10]: 205 nM
IC50 [4]: 8 nM

O=c1ccc(-c2c(-c3cccc(C(F)(F)F)c3)nc3ccccn23)nn1-c1ccccc1Cl
inhibition [1]: 48%
IC50 [4]: 344 nM

Cc1ccccc1-n1nc(-c2c(-c3cccc(Cl)c3Cl)nc3ccccn23)ccc1=O
IC50 [9]: 6 nM
inhibition [8]: 15%
IC50 [2]: 44 nM
IC50 [10]: 500 nM
IC50 [4]: 22 nM

O=c1ccc(-c2c(-c3ccc(F)cc3F)nc3ccccn23)nn1-c1c(Cl)cccc1Cl
inhibition [1]: 89%
IC50 [2]: 112 nM
inhibition [3]: 11%
IC50 [10]: 1000 nM
IC50 [4]: 22 nM

O=C1CCC(c2c(-c3ccc(F)cc3Cl)nc3ccccn23)=NN1c1c(Cl)cccc1Cl
IC50 [9]: 180 nM
inhibition [8]: 0%
IC50 [2]: 670 nM
IC50 [4]: 42 nM

Cc1ccccc1-n1nc(-c2c(-c3ccc(F)cc3F)nc3ccccn23)ccc1=O
IC50 [9]: 68 nM
IC50 [2]: 140 nM
inhibition [3]: 15%
IC50 [10]: 870 nM
IC50 [4]: 26 nM

O=c1ccc(-c2c(-c3ccc(F)cc3Cl)nc3ccccn23)nn1-c1c(Cl)cccc1Cl
IC50 [9]: 161 nM
inhibition [8]: 23%
IC50 [2]: 64 nM
IC50 [4]: 14 nM

Cc1ccccc1N1N=C(c2c(-c3ccc(F)cc3F)nc3ccccn23)CCC1=O
IC50 [9]: 14 nM
inhibition [8]: 4%
IC50 [2]: 78 nM
IC50 [10]: 440 nM
IC50 [4]: 8 nM

O=c1ccc(-c2c(-c3ccc(F)cc3)nc3ccccn23)nn1-c1c(Cl)cccc1Cl
IC50 [9]: 70 nM
inhibition [8]: 40%
IC50 [2]: 153 nM
inhibition [11]: 60%
IC50 [4]: 49 nM

Cc1ccccc1N1N=C(c2c(-c3ccc(F)cc3Cl)nc3ccccn23)CCC1=O
IC50 [9]: 22 nM
IC50 [2]: 94 nM
inhibition [3]: 4%
IC50 [10]: 220 nM
IC50 [4]: 14 nM

O=c1ccc(-c2c(-c3cccc(C(F)(F)F)c3)nc3ccccn23)nn1-c1c(Cl)cccc1Cl
inhibition [5]: 50%
inhibition [1]: 41%
inhibition [8]: 0%
IC50 [4]: 1000 nM

Cc1ccccc1-n1nc(-c2c(-c3ccc(F)cc3Cl)nc3ccccn23)ccc1=O
IC50 [9]: 20 nM
IC50 [2]: 28 nM
inhibition [3]: 16%
Concentration [12]: 810 nM
IC50 [10]: 100 nM
IC50 [4]: 9 nM
inhibition in vivo at 3 mg/kg [13]: 42%

Cc1ccccc1N1N=C(c2c(-c3cccc(Cl)c3Cl)nc3ccccn23)CCC1=O
inhibition [14]: 33%
IC50 [9]: 170 nM
inhibition [15]: 36%
inhibition [16]: 0%

O=C1CCC(c2c(-c3ccc(F)cc3Cl)nc3ccccn23)=NN1c1ccccc1Cl
IC50 [9]: 400 nM
inhibition [8]: 0%
IC50 [2]: 2600 nM
IC50 [4]: 208 nM
